NR2E3 ag-1: activates human NR2E3 receptor; CHO-S Gal4-NCOR/VP16-NR2E3 two-hybrid, luciferase; inhibition of corepressor binding, % at 3.98 µM; 360,000 tested, 0.35% active; AID 602229;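 active = inhibition above the mean of all tested compounds plus 3 SD, cut at about 70% in these data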;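 note: 0% = DMSO with NR2E3 transfected cells and 100% = cells lacking NR2E3 construct; higher means lower luciferase signal from less NR2E3 corepressor binding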
Target sequence (Q9Y5X4 whole entry, looked up, the tested form may be a part): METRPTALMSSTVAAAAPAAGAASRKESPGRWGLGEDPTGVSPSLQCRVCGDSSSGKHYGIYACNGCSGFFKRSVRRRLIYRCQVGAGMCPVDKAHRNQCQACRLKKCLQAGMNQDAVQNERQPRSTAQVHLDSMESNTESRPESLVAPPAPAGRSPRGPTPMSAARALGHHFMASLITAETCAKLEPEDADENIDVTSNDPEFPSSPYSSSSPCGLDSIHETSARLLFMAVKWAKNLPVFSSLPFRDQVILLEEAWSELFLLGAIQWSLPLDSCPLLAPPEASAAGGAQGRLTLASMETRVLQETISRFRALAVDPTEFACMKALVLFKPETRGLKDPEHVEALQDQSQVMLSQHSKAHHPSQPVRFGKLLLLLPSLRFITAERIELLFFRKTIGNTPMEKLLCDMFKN
697 NFkB inh: inhibitors of the PMA/ionomycin-induced NF-kB reporter in 697 B cells; 697 B-cell NF-kB luciferase reporter, 16 h; inhibition, % at 4 µM; 330,000 tested, 0.33% active; AID 435022; in the data active = inhibition above about 35%
Jurkat NFkB inh: inhibitors of the PMA/ionomycin-induced NF-kB reporter in Jurkat cells; PMA/ionomycin-induced NF-kB luciferase reporter, luminescence; inhibition, % at 4 µM; 330,000 tested, 0.53% active; AID 435003; in the data active = inhibition above about 50%
NR2E3 ag-2: activates human photoreceptor nuclear receptor NR2E3. GST-NR2E3/biotin-RetCOR TR-FRET, 1536-well. inhibition of corepressor binding, % at 4.78 µM. 320,000 tested, 0.12% active. AID 2300;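 active = percent inhibition above the cutoff of mean plus 3 SD of all tested compounds, set per screening campaign, cut at about 20% in these data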;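 note: 0% = DMSO wells and 100% = biotin wells as full block of FRET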
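System: GST-tagged NR2E3 plus biotinylated RetCOR corepressor; Buffer or medium: pH 7.5 Tris-based buffer; Probe or stimulus: RetCOR corepressor, biotinylated, 7 nM; Doses: compound at 4.8 µM, single dose; Schedule: 5 h incubation at 4 °C; Technique: time-resolved FRET; Evaluation: percent inhibition of TR-FRET ratio; Replication: one well per compound, singlicate testing.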
Gli-Sufu antag: antagonists of Gli-Sufu signaling; inhibition, % at 5 µM; Sufu-KO-LIGHT fibroblasts, Gli luciferase reporter luminescence; 340,000 tested, 0.74% active;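 active = inhibition above about 55%, limit read from the data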;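 note: 0% = DMSO-treated cells and 100% = wells with medium but no cells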
GalR3 antagonist: blocks the human galanin receptor 3; O60755; HEK293 GalR3-CNG cAMP membrane potential fluorescence; galR3 body fused to GalR1 C-terminus; inhibition, % at 3 µM; 360,000 tested, 0.44% active; AID 651719;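 active = inhibition above the screen-wide average plus 3 SD, cut at about 13% in these data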;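 note: forskolin and galanin both at EC90 stimulate the cells; cAMP rise reported by CNG channel membrane potential dye signal; 0% = forskolin plus galanin with DMSO and 100% = forskolin alone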
Gli-Sufu confirm: Gli-SUFU antagonism confirmation, single concentration; shares compounds with Gli-Sufu antag; Sufu-KO-LIGHT cells, Gli luciferase reporter, luminescence; inhibition, % at 5 µM; 2,500 tested, 40% active; AID 602428;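 active = mean inhibition at 5 µM reaching about 45%, limit read from the data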;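 note: plate controls were DMSO-treated cells for no effect and wells lacking cells for full effect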
SufuKO cytotox: counter-screen for Gli-SUFU antagonists: cytotoxicity; cytotoxicity, % at 5 µM; AID 651994; shares compounds with Gli-Sufu antag; Sufu-KO-LIGHT cells cytotoxicity, ATP luminescence; 2,500 tested, 32% active;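 active = mean cytotoxicity at 5 µM above about 25%, limit read from the data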;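 note: cells exposed to compound overnight for roughly 16 to 18 hours; plate controls were DMSO wells with cells for no effect and medium without cells for full effect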
Wnt3a cs: inhibits Wnt3a reporter, counter-screen for Gli-SUFU antagonists; shares compounds with Gli-Sufu antag; AID 651995; 2,500 tested, 20% active; inhibition, % at 6.25 µM; Wnt-LIGHT cells, Wnt3a-driven luciferase reporter, luminescence;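 active = mean inhibition above about 25%, limit read from the data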
Active calls of the source: *; · = no result given. Only some compounds are listed: those with a hit (about 1.8% of all), similar ones and a draw of the others.

SMILES	NR2E3 ag-1	697 NFkB inh	Jurkat NFkB inh	NR2E3 ag-2	Gli-Sufu antag	GalR3 antagonist	Gli-Sufu confirm	SufuKO cytotox	Wnt3a cs
Cn1cc(CC(=O)Nc2ccc(Nc3cccnc3)cc2)c2ccccc21	·	·	·	·	·	-3	·	·	·
CCOC(=O)C1(CCOc2ccccc2)CCN(Cc2cccc(OC)c2OC)CC1	15	-6	6	1	56*	-10	24	9	-27
Cc1cc(C)cc(NC(=O)C2CCC(CNC(=O)[C@@H]3Cc4ccccc4CN3)CC2)c1 (stereo partly drawn)	20	0	11	1	57*	-3	18	11	-59
COc1ccc(Nc2nc(N3CCCCC3)c3ccccc3n2)cc1	36	-55	16	-7	58*	-9	49*	39*	-24
COc1ccc(-c2nc(SCC(=O)NC3CCCCC3)n[nH]2)cc1	-32	-1	-5	·	1	-3	·	·	·
NCCc1nnc(SCc2ccc(F)cc2)o1	1	17	-17	0	68*	-6	8	5	2
Cc1csc(NC(=O)CSCC(=O)Nc2ccccc2)n1	26	-3	-20	1	99*	1	16	6	0
Cc1ccccc1-c1nnc(SCc2ccccc2)o1	-129	-72	-89	-2	-102	-6	·	·	·
O=C(C[C@@H]1C/C=C\C[C@H](NC(=O)OCC2c3ccccc3-c3ccccc32)C(=O)OC[C@H]2CCCN2C1=O)N[C@H](CO)Cc1ccccc1	-21	18	3	·	68*	-5	65*	24	-19
O=C(Cc1ccccc1F)Nc1nc2ccccc2[nH]1	-3	-32	-23	-1	67*	0	12	8	-34
O=C(CC(Cc1ccccc1)C(=O)O)Nc1cccc(C(F)(F)F)c1 (stereo not drawn)	21	-4	9	-2	54	-2	13	11	-3
CCOc1ccccc1NC(=S)NC(=O)CCCOc1ccc(Cl)cc1Cl	5	8	-6	1	65*	-8	30	-1	-39
COc1ccc(C(=O)CCC(=O)O)cc1	9	0	5	2	2	2	·	·	·
CC1(C)CC2CC(C)(CN2c2ncnc3ccccc23)C1 (stereo not drawn)	26	-43	26	2	53	-6	40	4	21
COc1ccc(CN2CCCCC2C(=O)Nc2ccc(OC)c(OCC(C)C)c2)cc1OC (stereo not drawn)	-18	-9	-1	-3	63*	1	21	29*	-51
CN1/C(=C\C(=O)COC(=O)Cn2nnc(-c3ccccc3)n2)C(C)(C)c2ccccc21	5	-18	14	2	71*	-5	68*	43*	34*
COCCN(C(=O)COC(=O)Cc1ccc(Cl)cc1Cl)c1c(N)n(Cc2ccccc2)c(=O)[nH]c1=O	5	9	14	1	-1	0	·	·	·
CCCC(C)C(=O)Nc1nc(C)c(-c2csc(Nc3ccc(Cl)cc3)n2)s1 (stereo not drawn)	-23	-43	-7	4	53	-3	60*	18	5
NC(=O)CC(NC(=O)c1ccccc1)c1ccc(N2CCCCCC2)c([N+](=O)[O-])c1 (stereo not drawn)	-12	-15	14	1	56*	-5	36	21	-44
CC1CCN(c2ccccc2NC(=S)NC(=O)c2ccc(-c3cccc([N+](=O)[O-])c3)o2)CC1	-7	19	-3	2	79*	-2	86*	32*	15
COc1ccccc1-n1c(=O)c2c3c(sc2n2c(SC)nnc12)CCC3	-28	18	4	-2	52	0	15	-4	17
Cc1cc(Nc2cccc([N+](=O)[O-])c2)cc(=O)n1-c1cccc([N+](=O)[O-])c1	·	·	·	·	·	-7	·	·	·
Cc1cc(N2CCCC2=O)cc(C)c1S(=O)(=O)NCCOc1ccccc1	16	2	-2	0	5	-6	·	·	·
O=[N+]([O-])c1ccc(CN2[C@H](COCc3ccccc3)[C@@H](N3CCCC3)CS2(=O)=O)cc1	-19	·	·	·	·	-6	·	·	·
CN1CCN(Cc2c(C(=O)N/N=C/c3cccc(Br)c3)nnn2-c2nonc2N)CC1	12	5	40	3	16	-3	·	·	·
SMILES	NR2E3 ag-1	697 NFkB inh	Jurkat NFkB inh	NR2E3 ag-2	Gli-Sufu antag	GalR3 antagonist	Gli-Sufu confirm	SufuKO cytotox	Wnt3a cs
CC(C)[C@H]1COCCS(=O)(=O)N1Cc1ccccc1-c1cccc2c1oc1ccccc12	-9	5	·	·	93*	-2	24	7	-40
CC(=O)N1CCN(C(=O)c2ccc(S(=O)(=O)Nc3ccccc3F)cc2)CC1	-5	24	-5	1	3	-4	·	·	·
CC(=O)Nc1ccc2c(c1)nc1n2CCSC1	-26	6	0	5	-3	-4	·	·	·
Cc1ncc(CO)c(/C=N/NC(=O)c2cc(Br)ccc2O)c1O	-21	9	-2	-1	96*	-10	9	22	3
CCOc1ccc(NC(=O)CCN2CCN(S(=O)(=O)c3ccc(F)cc3)CC2)cc1	-1	-46	-4	-2	-7	-7	·	·	·
C[C@]12Cc3ccccc3C1CC1=N[C@@H](C3CCCCC3)O[C@@]13C[C@@H]2C(=O)N3C1CCN(Cc2ccccc2)CC1 (stereo partly drawn)	·	·	·	·	·	-5	·	·	·
CN(C[C@@H](Cc1cccc2ccccc12)N(C[C@H](Cc1ccccc1)N(CCc1ccccc1)N=O)N=O)N=O	0	26	16	2	60*	-4	7	10	-12
CC(C)OCCCNc1ncnc2c1[nH]c1ccccc12	39	17	35	-2	64*	-7	59*	40*	-31
COC(=O)C1C(=O)c2c([nH]c(C(=O)OCCOC(C)C)c2C)CC1C (stereo not drawn)	·	-27	-20	3	-17	-3	·	·	·
CC1(C(=O)NCc2ccccc2)Cc2c(-c3ccc4c(c3)OCO4)ccnc2O1 (stereo not drawn)	-20	·	·	·	·	1	·	·	·
Cc1ccc(C(=O)N2CCN(c3ccc(NC(=O)c4cc(C)cc(C)c4)cc3)CC2)cc1	-20	-36	8	·	11	-2	·	·	·
O=C(Cc1cccc2ccccc12)Nc1nc2ccccc2[nH]1	-12	5	-7	2	9	-3	·	·	·
O=C(C(=O)N1CCC(CNS(=O)(=O)c2cc(C(F)(F)F)cc(C(F)(F)F)c2)CC1)c1cccs1	·	·	·	·	·	-1	·	·	·
Cc1nc2c3ccccc3nc(NNC(=O)CCC(=O)N3CCCC(C)C3)n2n1 (stereo not drawn)	-47	20	2	4	-1	1	·	·	·
CCOc1ccc(Br)cc1S(=O)(=O)NCCN1CCCC1	-4	-25	-30	2	14	-10	·	·	·
CN1CCN(C2CN(Cc3cn(Cc4ccc(C(F)(F)F)cc4)nn3)S(=O)(=O)C2)CC1 (stereo not drawn)	7	·	·	·	·	-1	·	·	·

Screening results: PubChem BioAssay, several laboratories
